Values after ≈ are worked out from the molar mass of the structure shown. Active and inactive are the calls of the source. No cut-off for these calls is given here.
Legend:
Streptococcus pneumoniae [1] = assay: Potency index, ratio of ampicillin MIC to test compound MIC for Streptococcus pneumoniae RCMB 010010; format: functional
Pseudomonas aeruginosa [2] = conditions: RCMB 010043
Aspergillus fumigatus [3] = assay: Antimicrobial activity against Aspergillus fumigatus RCMB 02568 assessed as diameter of zone inhibition at 100 ug/ml after 48 hrs by agar well diffusion assay; format: functional; conditions: RCMB 02568, 48 h, read-out: DIZ
In short: (§1)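 Agar well diffusion on malt agar plates seeded with the fungus, using 1 cm wells. Plates were held at 4°C for 1 h for diffusion, then incubated at 28°C. Inhibition zone diameters were measured at 48 h. Amphotericin B was the positive control. Run in triplicate, with the mean zone reported.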

[4] = tested on: Mycobacterium tuberculosis; assay: Antimycobacterial activity against Mycobacterium tuberculosis RCMB 010126 clinical isolate assessed as inhibition zone after 7 days by MABA; format: functional
In short: (§2)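 Inoculum from fresh LJ culture resuspended in 7H9-S broth with casitone, glycerol and OADC, adjusted to McFarland No. 1 and diluted 1:20. Serial two-fold compound dilutions in 7H9-S; isoniazid reference. Incubated 7 days at 37°C in air, then Alamar blue added and incubated overnight. Percent inhibition = 1 − (test well/growth-control mean) × 100; MIC = lowest concentration preventing blue-to-pink change.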

Streptococcus pneumoniae [5] = assay: Antimicrobial activity against Streptococcus pneumoniae RCMB 010010 assessed as diameter of zone inhibition at 100 ug/ml after 24 hrs by agar well diffusion assay; format: functional; conditions: RCMB 010010, 24 h, read-out: DIZ
In short: (§3)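 Agar well diffusion on nutrient agar plates seeded with the bacterium, using 1 cm wells. Plates were held at 4°C for 1 h for diffusion, then incubated at 37°C. Inhibition zone diameters were measured at 24 h. Ciprofloxacin was the positive control. Run in triplicate, with the mean zone reported.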

Staphylococcus aureus [6] = assay: Antimicrobial activity against Staphylococcus aureus RCMB 010028 assessed as diameter of zone inhibition at 100 ug/ml after 24 hrs by agar well diffusion assay; format: functional; conditions: RCMB 010028, 24 h, read-out: DIZ; in short: as §3
Candida albicans [7] = assay: Antimicrobial activity against Candida albicans RCMB 05036 assessed as diameter of zone inhibition at 100 ug/ml after 48 hrs by agar well diffusion assay; format: functional; conditions: RCMB 05036, 48 h, read-out: DIZ; in short: as §1
Escherichia coli [8] = assay: Potency index, ratio of ciprofloxacin MIC to test compound MIC for Escherichia coli RCMB 010052; format: functional
Aspergillus fumigatus [9] = assay: Antimicrobial activity against Aspergillus fumigatus RCMB 02568 after 48 hrs by serial dilution method; format: functional; conditions: RCMB 02568, 48 h
In short: (§4)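 Serial twofold dilution in microtiter plates starting from a 100 mmol stock in DMSO; final concentrations 125 down to 0.12 […]. Incubated at 28°C and read on a microplate reader after 48 h. Amphotericin B was the reference. Run in triplicate, with the average taken. MIC was the lowest concentration inhibiting growth.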

Escherichia coli [10] = assay: Antimicrobial activity against Escherichia coli RCMB 010052 after 24 hrs by serial dilution method; format: functional; conditions: RCMB 010052, 24 h
In short: as §4, with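 “37°C” for “28°C”, “24” for “48”, “Ciprofloxacin” for “Amphotericin B”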

Streptococcus pneumoniae [11] = assay: Antimicrobial activity against Streptococcus pneumoniae RCMB 010010 after 24 hrs by serial dilution method; format: functional; conditions: RCMB 010010, 24 h
In short: as §4, with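 “37°C” for “28°C”, “24” for “48”, “Ciprofloxacin” for “Amphotericin B”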

WI-38 = assay: Cytotoxicity against human WI38 cells assessed as reduction in cell viability after 24 hrs by crystal violet staining-based colorimetric method; conditions: WI-38, 24 h
In short: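 WI-38 cells were grown in DMEM with 10% FBS at 37°C and 5% CO2, then seeded at 1×10^4 cells/well. Serial twofold dilutions were added, three wells per concentration. Viability was read by crystal violet stain, solubilised in 30% acetic acid, at 490 nm. Run in triplicate. IC50 was estimated from dose-response plots.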

Escherichia coli [12] = assay: Antimicrobial activity against Escherichia coli RCMB 010052 assessed as diameter of zone inhibition at 100 ug/ml after 24 hrs by agar well diffusion assay; format: functional; conditions: RCMB 010052, 24 h, read-out: DIZ; in short: as §3
Pseudomonas aeruginosa [13] = conditions: RCMB 010043, 100 ug/ml
[14] = Selectivity index, ratio of IC50 for human WI38 cells to MIC for Mycobacterium tuberculosis RCMB 010126 clinical isolate; format: toxicity; conditions: read-out: Selectivity Index
In short: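 WI-38 human lung fibroblasts grown in DMEM with 10% FBS at 37°C and 5% CO2, seeded at 1×10^4 cells/well, and exposed to serial two-fold dilutions in triplicate. Viability read by crystal violet stain at 490 nm. IC50 taken from dose-response plots. Ratio uses this IC50 against the MABA MIC for M. tuberculosis.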

Candida albicans [15] = assay: Antimicrobial activity against Candida albicans RCMB 05036 after 48 hrs by serial dilution method; format: functional; conditions: RCMB 05036, 48 h; in short: as §4
[16] = tested on: Mycobacterium tuberculosis; assay: Antimycobacterial activity against Mycobacterium tuberculosis RCMB 010126 clinical isolate after 7 days by MABA; format: functional; in short: as §2
Staphylococcus aureus [17] = assay: Antimicrobial activity against Staphylococcus aureus RCMB 010028 after 24 hrs by serial dilution method; format: functional; conditions: RCMB 010028, 24 h
In short: as §4, with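 “37°C” for “28°C”, “24” for “48”, “Ciprofloxacin” for “Amphotericin B”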

Pseudomonas aeruginosa [18] = assay: microbe, parasite or virus in culture; conditions: RCMB 010043, 24 h, read-out: DIZ
Pseudomonas aeruginosa [19] = assay: microbe, parasite or virus in culture; conditions: RCMB 010043, 24 h
[20] = Mycobacterium tuberculosis, RCMB 010126, 168 h

Row | Structure (SMILES) | MIC (Pseudomonas aeruginosa [2]) | zone of inhibition at 100 µg/mL (Aspergillus fumigatus [3]) [mm] | inhibition zone (IZ) [4] | zone of inhibition at 100 µg/mL (Streptococcus pneumoniae [5]) [mm] | zone of inhibition at 100 µg/mL (Staphylococcus aureus [6]) [mm] | zone of inhibition at 100 µg/mL (Candida albicans [7]) [mm] | Ratio (Escherichia coli [8]) | MIC (Aspergillus fumigatus [9]) [µg/mL] | MIC (Escherichia coli [10]) [µg/mL] | MIC (Streptococcus pneumoniae [11]) [µg/mL] | IC50 (WI-38) [µg/mL] | zone of inhibition at 100 µg/mL (Escherichia coli [12]) [mm] | DIZ (Pseudomonas aeruginosa [13]) | selectivity ratio [14] | MIC (Candida albicans [15]) [µg/mL] | MIC [16, 20] [µg/mL] | MIC (Staphylococcus aureus [17]) [µg/mL] | further results
1 | COc1cc(/C=N/NC(=O)c2ccc(-c3cccc(Cl)c3)nc2C)cc(OC)c1OC | inactive | 23.3 | 70.48 mm | 23.1 | 21.3 | 21.4 | 2 | 0.98 (≈ 2.23 µM) | 0.49 (≈ 1.11 µM) | 0.49 (≈ 1.11 µM) | 495 (≈ 1130 µM) | 25.3 | inactive | 635 | 0.49 (≈ 1.11 µM) | 0.78 (≈ 1.77 µM) | 1.95 (≈ 4.43 µM) | Ratio (Streptococcus pneumoniae [1]): 2
2 | O=C(O)c1cn(C2CC2)c2cc(N3CCNCC3)c(F)cc2c1=O [CIPROFLOXACIN] |  |  |  |  |  |  |  |  | 0.98 (≈ 2.96 µM) |  |  | 23.4 |  |  |  |  |  | zone of inhibition at 100 µg/mL (Pseudomonas aeruginosa [18]): 20.6 mm; MIC (Pseudomonas aeruginosa [19]): 1.95 µg/mL (≈ 5.89 µM)
3 | COc1ccc(OC)c(/C=N/NC(=O)c2ccc(-c3ccc(Cl)cc3)nc2C)c1 | inactive | 24.3 | 85.32 mm | 24.3 | 22.3 | 22.5 | 2 | 0.98 (≈ 2.39 µM) | 0.49 (≈ 1.2 µM) | 0.49 (≈ 1.2 µM) | 500 (≈ 1220 µM) | 24.3 | inactive | 1280 | 0.98 (≈ 2.39 µM) | 0.39 (≈ 0.952 µM) | 0.98 (≈ 2.39 µM) | Ratio (Streptococcus pneumoniae [1]): 2
4 | COc1cc(/C=N/NC(=O)c2ccc(-c3ccc(Cl)cc3)nc2C)cc(OC)c1OC | inactive | 21.8 | 68.42 mm | 21.3 | 23.4 | 20.4 |  | 0.98 (≈ 2.23 µM) | 1.95 (≈ 4.43 µM) | 1.95 (≈ 4.43 µM) | 41.1 (≈ 93.4 µM) | 21.3 | inactive | 52.7 | 1.95 (≈ 4.43 µM) | 0.78 (≈ 1.77 µM) | 0.98 (≈ 2.23 µM) | 
5 | O=C(N/N=C/c1ccc(Cl)cc1Cl)c1c[nH]c2cc(Cl)ccc2c1=O | inactive | 20.3 | inactive | 22.1 | 20.6 | 19.6 | 2 | 3.9 (≈ 9.88 µM) | 0.49 (≈ 1.24 µM) | 0.98 (≈ 2.48 µM) |  | 24.3 | inactive |  | 3.9 (≈ 9.88 µM) |  | 1.95 (≈ 4.94 µM) | MIC [16]: inactive
6 | Cc1nc(-c2ccc(Cl)cc2)ccc1C(=O)N/N=C/c1ccc(O)cc1 | inactive | 19.3 | 53.21 mm | 20.3 | 18.3 | 17.3 |  | 3.9 (≈ 10.7 µM) | 3.9 (≈ 10.7 µM) | 3.9 (≈ 10.7 µM) | 500 (≈ 1370 µM) | 19.2 | inactive | 160 | 15.6 (≈ 42.7 µM) | 3.12 (≈ 8.53 µM) | 7.81 (≈ 21.3 µM) | 
7 | COc1ccc(/C=N/NC(=O)c2ccc(-c3ccc(Cl)cc3)nc2C)cc1 | inactive | 20.9 | 70.34 mm | 21.3 | 20.1 | 19.2 |  | 1.95 (≈ 5.13 µM) | 1.95 (≈ 5.13 µM) | 1.95 (≈ 5.13 µM) | 500 (≈ 1320 µM) | 20.9 | inactive | 641 | 3.9 (≈ 10.3 µM) | 0.78 (≈ 2.05 µM) | 3.9 (≈ 10.3 µM) | 
8 | COc1ccc(/C=N/NC(=O)c2ccc(-c3cccc(Cl)c3)nc2C)cc1OC | inactive | 19.3 | 73.58 mm | 19.6 | 17.9 | 17.2 |  | 3.9 (≈ 9.52 µM) | 1.95 (≈ 4.76 µM) | 3.9 (≈ 9.52 µM) | 168 (≈ 410 µM) | 21.6 | inactive | 215 | 15.6 (≈ 38.1 µM) | 0.78 (≈ 1.9 µM) | 7.81 (≈ 19.1 µM) | -logMIC [16]: 0.1079
9 | COc1cccc(/C=N/NC(=O)c2ccc(-c3ccc(Cl)cc3)nc2C)c1O | inactive | 21.3 | 80.63 mm | 22.3 | 20.5 | 20.3 |  | 1.95 (≈ 4.93 µM) | 1.95 (≈ 4.93 µM) | 0.98 (≈ 2.48 µM) | 500 (≈ 1260 µM) | 21.5 | inactive | 1280 | 3.9 (≈ 9.85 µM) | 0.39 (≈ 0.985 µM) | 1.95 (≈ 4.93 µM) | 
10 | Cc1nc(-c2cccc(Cl)c2)ccc1C(=O)N/N=C/c1ccc(Cl)cc1 | inactive | 20.3 | 43.25 mm | 21.3 | 19.6 | 17.9 | 2 | 1.95 (≈ 5.07 µM) | 0.49 (≈ 1.28 µM) | 1.95 (≈ 5.07 µM) |  | 23.7 | inactive |  | 3.9 (≈ 10.1 µM) | 6.24 (≈ 16.2 µM) | 1.95 (≈ 5.07 µM) | 

Reference: ChEMBL document CHEMBL4130356, “Design, synthesis and 2D QSAR study of novel pyridine and quinolone hydrazone derivatives as potential antimicrobial and antitubercular agents” (Eur J Med Chem, 2017)
